What was measured:
[1] = system: MCF7; assay: Antiproliferative activity against human MCF7 cells after 72 hrs by MTT assay; format: functional, cell-based; settings: MCF7, 72 h
In short: (§1)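 MTT viability assay. Cells grown in RPMI-1640 with 10% heat-inactivated FBS, L-glutamine and 1% penicillin/streptomycin, used within 20 passages. Seeded at 5×10^3 cells/well, left overnight at 37 °C, then exposed to final concentrations of 0.005–50 µM (0.1% DMSO) for up to 72 h. MTT added for 3 h, formazan dissolved in DMSO, absorbance read at 550 nm. IC50 derived relative to untreated controls.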

[2] = system: K562; assay: Antiproliferative activity against human K562 cells after 72 hrs by MTT assay; format: functional, cell-based; settings: K562, 72 h
[3] = system: A2780; assay: Antiproliferative activity against human A2780 cells after 72 hrs by MTT assay; format: functional, cell-based; settings: A2780, 72 h; in short: as §1
[4] = system: HCT-116; assay: Antiproliferative activity against human HCT116 cells after 72 hrs by MTT assay; format: functional, cell-based; settings: HCT-116, 72 h; in short: as §1
[5] = Antiproliferative activity against human WM793B cells after 72 hrs by MTT assay; format: functional, cell-based; in short: as §1
[6] = target: Calcium/calmodulin-dependent protein kinase type 1 (Homo sapiens) (UniProt Q14012); assay: Inhibition of CAMK1 (unknown origin) at 10 uM by [33P]-ATP radiometric assay
In short: (§2)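 Radiometric kinase profiling: purified recombinant kinase (~10–50 nM final) with substrate, assay buffer and compound at 10 µM (control 10% DMSO). Started with 33P-ATP (50 µM stock, 0.8 µCi), run 30 min at ambient temperature, then spotted onto P81 phosphocellulose and washed in 1% phosphoric acid. Scintillation counted, no-substrate blank subtracted, single measurement, result given as % change versus control.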

[7] = target: Calcium/calmodulin-dependent protein kinase type II subunit alpha (Homo sapiens) (UniProt Q9UQM7); assay: Inhibition of CAMK2-alpha (unknown origin) at 10 uM by [33P]-ATP radiometric assay; in short: as §2
[8] = target: Mast/stem cell growth factor receptor Kit (Homo sapiens) (UniProt P10721); assay: Inhibition of c-KIT (unknown origin) at 10 uM by [33P]-ATP radiometric assay
In short: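 Radiometric kinase profiling: purified recombinant kinase (~10–50 nM final) with substrate, assay buffer and compound at 10 µM (control 10% DMSO). Started with 33P-ATP (50 µM stock, 0.8 µCi), run 30 min at ambient temperature, then spotted onto P81 phosphocellulose and washed in 1% phosphoric acid.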

[9] = target: Epidermal growth factor receptor (Homo sapiens) (UniProt P00533); assay: Inhibition of EGFR (unknown origin) at 10 uM by [33P]-ATP radiometric assay; in short: as §2
[10] = target: Mitogen-activated protein kinase 3 (Homo sapiens) (UniProt P27361); assay: Inhibition of ERK1 (unknown origin) at 10 uM by [33P]-ATP radiometric assay; in short: as §2
[11] = target: Fibroblast growth factor receptor 1 (Homo sapiens) (UniProt P11362); assay: Inhibition of FGFR1 (unknown origin) at 10 uM by [33P]-ATP radiometric assay; in short: as §2
[12] = target: Receptor tyrosine-protein kinase erbB-2 (Homo sapiens) (UniProt P04626); assay: Inhibition of HER2 (unknown origin) at 10 uM by [33P]-ATP radiometric assay; in short: as §2
[13] = target: Mitogen-activated protein kinase 8 (Homo sapiens) (UniProt P45983); assay: Inhibition of JNK1 (unknown origin) at 10 uM by [33P]-ATP radiometric assay; in short: as §2
[14] = target: Hepatocyte growth factor receptor (Homo sapiens) (UniProt P08581); assay: Inhibition of MET (unknown origin) at 10 uM by [33P]-ATP radiometric assay; in short: as §2
[15] = target: Cyclin-dependent kinase 16 (Homo sapiens) (UniProt Q00536); assay: Inhibition of CDK16 (unknown origin) at 10 uM by [33P]-ATP radiometric assay; in short: as §2
[16] = target: Protein kinase C beta type (Homo sapiens) (UniProt P05771); assay: Inhibition of PCK-beta2 (unknown origin) at 10 uM by [33P]-ATP radiometric assay; in short: as §2
[17] = system: MCF7; assay: Induction of apoptosis in human MCF7 cells assessed as viable cells at 1 uM after 72 hrs by annexin V-FITC/propidium iodide staining-based flow cytometric method (reference value: 76%); format: functional; settings: MCF7, 72 h, read-out: Activity
[18] = system: MCF7; assay: Induction of apoptosis in human MCF7 cells assessed as early apoptotic cells at 1 uM after 72 hrs by annexin V-FITC/propidium iodide staining-based flow cytometric method (reference value: 9%); format: functional
[19] = system: MCF7; assay: Induction of apoptosis in human MCF7 cells assessed as late apoptotic cells at 1 uM after 72 hrs by annexin V-FITC/propidium iodide staining-based flow cytometric method (reference value: 2.6%); format: functional
[20] = system: MCF7; assay: Induction of apoptosis in human MCF7 cells assessed as necrotic cells at 1 uM after 72 hrs by annexin V-FITC/propidium iodide staining-based flow cytometric method (reference value: 12.6%); format: functional
[21] = system: MCF7; assay: Induction of apoptosis in human MCF7 cells assessed as viable cells at 5 uM after 72 hrs by annexin V-FITC/propidium iodide staining-based flow cytometric method (reference value: 76%); format: functional; settings: MCF7, 72 h, read-out: Activity
[22] = system: MCF7; assay: Induction of apoptosis in human MCF7 cells assessed as early apoptotic cells at 5 uM after 72 hrs by annexin V-FITC/propidium iodide staining-based flow cytometric method (reference value: 9%); format: functional
[23] = system: MCF7; assay: Induction of apoptosis in human MCF7 cells assessed as late apoptotic cells at 5 uM after 72 hrs by annexin V-FITC/propidium iodide staining-based flow cytometric method (reference value: 2.6%); format: functional
[24] = system: MCF7; assay: Induction of apoptosis in human MCF7 cells assessed as necrotic cells at 5 uM after 72 hrs by annexin V-FITC/propidium iodide staining-based flow cytometric method (reference value: 12.6%); format: functional
[25] = system: MCF7; assay: Induction of apoptosis in human MCF7 cells assessed as viable cells at 10 uM after 72 hrs by annexin V-FITC/propidium iodide staining-based flow cytometric method (reference value: 76%); format: functional; settings: MCF7, 72 h, read-out: Activity
[26] = system: MCF7; assay: Induction of apoptosis in human MCF7 cells assessed as early apoptotic cells at 10 uM after 72 hrs by annexin V-FITC/propidium iodide staining-based flow cytometric method (reference value: 9%); format: functional
[27] = system: MCF7; assay: Induction of apoptosis in human MCF7 cells assessed as late apoptotic cells at 10 uM after 72 hrs by annexin V-FITC/propidium iodide staining-based flow cytometric method (reference value: 2.6%); format: functional
[28] = system: MCF7; assay: Induction of apoptosis in human MCF7 cells assessed as necrotic cells at 10 uM after 72 hrs by annexin V-FITC/propidium iodide staining-based flow cytometric method (reference value: 12.6%); format: functional
[29] = system: MCF7; assay: Induction of apoptosis in human MCF7 cells assessed as increase of early apoptotic cells after 72 hrs by annexin V-FITC/propidium iodide staining-based flow cytometric method; format: functional, cell-based
In short: (§3)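 MCF-7 cells treated 72 h at final 1, 5, 10 µM, then annexin V-FITC/PI stained in pH 7.4 HEPES binding buffer and analysed by flow cytometry. Early or late apoptotic cell fraction expressed as percent change versus vehicle control: (sample − control)/control × 100. Triplicates.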

[30] = system: MCF7; assay: Induction of apoptosis in human MCF7 cells assessed as increase of early apoptotic cells at 1 to 10 uM after 72 hrs by annexin V-FITC/propidium iodide staining-based flow cytometric method relative to control; format: functional; in short: as §3
[31] = target: Activin receptor type-2A (Homo sapiens) (UniProt P27037); assay: Inhibition of ACVR2A (unknown origin) at 10 uM by [33P]-ATP radiometric assay; in short: as §2
[32] = target: Casein kinase I isoform alpha (Homo sapiens) (UniProt P48729); assay: Inhibition of CK1alpha1 (unknown origin) at 10 uM by [33P]-ATP radiometric assay; in short: as §2

Sequence of Calcium/calmodulin-dependent protein kinase type II subunit alpha (Homo sapiens) (Q9UQM7 whole entry): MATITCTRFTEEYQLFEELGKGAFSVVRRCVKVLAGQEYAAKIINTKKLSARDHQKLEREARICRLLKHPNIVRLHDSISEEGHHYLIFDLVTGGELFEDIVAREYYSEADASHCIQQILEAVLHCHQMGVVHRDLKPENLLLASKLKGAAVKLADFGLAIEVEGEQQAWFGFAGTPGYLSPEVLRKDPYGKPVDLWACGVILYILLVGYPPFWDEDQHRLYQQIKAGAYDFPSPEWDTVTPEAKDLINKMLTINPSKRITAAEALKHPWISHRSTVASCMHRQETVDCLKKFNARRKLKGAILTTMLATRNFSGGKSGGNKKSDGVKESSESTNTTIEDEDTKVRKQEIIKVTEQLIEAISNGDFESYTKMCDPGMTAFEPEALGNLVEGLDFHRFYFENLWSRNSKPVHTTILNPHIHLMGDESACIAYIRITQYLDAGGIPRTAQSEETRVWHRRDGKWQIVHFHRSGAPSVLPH
Sequence of Protein kinase C beta type (Homo sapiens) (P05771 2-671 limits assumed): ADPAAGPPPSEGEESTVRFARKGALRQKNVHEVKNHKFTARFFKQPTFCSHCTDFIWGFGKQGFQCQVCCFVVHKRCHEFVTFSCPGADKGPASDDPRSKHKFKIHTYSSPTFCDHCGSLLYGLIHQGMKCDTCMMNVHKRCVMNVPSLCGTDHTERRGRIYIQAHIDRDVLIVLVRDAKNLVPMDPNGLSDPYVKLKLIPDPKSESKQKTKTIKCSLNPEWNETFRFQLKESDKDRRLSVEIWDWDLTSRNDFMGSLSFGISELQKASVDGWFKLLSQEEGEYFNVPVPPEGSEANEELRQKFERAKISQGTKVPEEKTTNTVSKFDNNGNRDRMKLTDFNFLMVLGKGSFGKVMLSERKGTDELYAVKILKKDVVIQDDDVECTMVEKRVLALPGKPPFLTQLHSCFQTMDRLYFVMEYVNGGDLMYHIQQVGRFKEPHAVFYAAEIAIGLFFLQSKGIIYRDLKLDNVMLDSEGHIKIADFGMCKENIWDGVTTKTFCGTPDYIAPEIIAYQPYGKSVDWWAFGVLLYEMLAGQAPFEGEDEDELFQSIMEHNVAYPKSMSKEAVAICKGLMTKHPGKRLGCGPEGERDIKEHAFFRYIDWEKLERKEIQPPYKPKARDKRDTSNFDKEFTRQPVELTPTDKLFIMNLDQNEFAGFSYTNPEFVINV
Sequence of Mitogen-activated protein kinase 3 (Homo sapiens) (P27361 whole entry): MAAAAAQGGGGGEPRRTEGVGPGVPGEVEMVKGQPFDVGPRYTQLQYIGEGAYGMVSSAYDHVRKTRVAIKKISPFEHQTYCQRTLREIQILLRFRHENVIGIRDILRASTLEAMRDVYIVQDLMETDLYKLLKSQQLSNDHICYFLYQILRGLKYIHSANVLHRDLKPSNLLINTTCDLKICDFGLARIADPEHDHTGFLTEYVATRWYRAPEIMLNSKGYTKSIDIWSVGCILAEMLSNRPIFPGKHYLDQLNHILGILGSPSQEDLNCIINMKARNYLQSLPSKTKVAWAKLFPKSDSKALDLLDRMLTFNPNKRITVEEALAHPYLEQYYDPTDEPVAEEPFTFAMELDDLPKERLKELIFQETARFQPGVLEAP
Sequence of Hepatocyte growth factor receptor (Homo sapiens) (P08581 whole entry): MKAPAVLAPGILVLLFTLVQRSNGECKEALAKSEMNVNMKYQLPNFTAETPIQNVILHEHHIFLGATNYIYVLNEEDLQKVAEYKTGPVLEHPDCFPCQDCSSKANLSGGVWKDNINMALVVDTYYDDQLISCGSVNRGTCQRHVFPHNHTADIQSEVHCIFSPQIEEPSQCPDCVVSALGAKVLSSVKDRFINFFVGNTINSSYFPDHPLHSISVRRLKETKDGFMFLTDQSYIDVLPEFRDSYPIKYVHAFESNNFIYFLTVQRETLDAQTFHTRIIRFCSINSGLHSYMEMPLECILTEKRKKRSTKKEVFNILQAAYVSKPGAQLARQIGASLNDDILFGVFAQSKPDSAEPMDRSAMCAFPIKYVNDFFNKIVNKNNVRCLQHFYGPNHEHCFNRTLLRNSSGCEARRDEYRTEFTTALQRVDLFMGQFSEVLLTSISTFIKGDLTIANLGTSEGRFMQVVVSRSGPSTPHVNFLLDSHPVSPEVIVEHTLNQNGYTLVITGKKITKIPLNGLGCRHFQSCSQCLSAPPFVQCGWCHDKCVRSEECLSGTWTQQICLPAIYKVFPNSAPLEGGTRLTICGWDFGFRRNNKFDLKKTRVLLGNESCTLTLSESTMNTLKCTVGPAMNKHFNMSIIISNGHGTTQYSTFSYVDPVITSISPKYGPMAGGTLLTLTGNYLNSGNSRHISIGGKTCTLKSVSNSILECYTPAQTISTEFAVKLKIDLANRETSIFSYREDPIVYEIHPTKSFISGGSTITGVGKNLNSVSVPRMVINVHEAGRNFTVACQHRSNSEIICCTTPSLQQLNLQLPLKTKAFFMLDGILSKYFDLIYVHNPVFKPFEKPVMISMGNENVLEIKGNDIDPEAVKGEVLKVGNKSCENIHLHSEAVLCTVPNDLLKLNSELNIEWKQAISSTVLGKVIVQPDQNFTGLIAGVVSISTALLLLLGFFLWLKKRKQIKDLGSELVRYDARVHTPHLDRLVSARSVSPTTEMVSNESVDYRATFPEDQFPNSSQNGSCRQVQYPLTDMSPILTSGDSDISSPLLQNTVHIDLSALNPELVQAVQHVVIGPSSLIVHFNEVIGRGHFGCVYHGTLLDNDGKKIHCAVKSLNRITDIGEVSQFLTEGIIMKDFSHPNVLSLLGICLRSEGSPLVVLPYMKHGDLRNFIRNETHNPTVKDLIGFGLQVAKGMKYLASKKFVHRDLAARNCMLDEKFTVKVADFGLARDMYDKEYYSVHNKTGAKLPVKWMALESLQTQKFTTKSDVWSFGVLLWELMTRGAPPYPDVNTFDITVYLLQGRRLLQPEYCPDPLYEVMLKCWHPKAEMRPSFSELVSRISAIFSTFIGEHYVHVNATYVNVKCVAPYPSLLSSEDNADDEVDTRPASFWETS
Sequence of Epidermal growth factor receptor (Homo sapiens) (P00533 whole entry): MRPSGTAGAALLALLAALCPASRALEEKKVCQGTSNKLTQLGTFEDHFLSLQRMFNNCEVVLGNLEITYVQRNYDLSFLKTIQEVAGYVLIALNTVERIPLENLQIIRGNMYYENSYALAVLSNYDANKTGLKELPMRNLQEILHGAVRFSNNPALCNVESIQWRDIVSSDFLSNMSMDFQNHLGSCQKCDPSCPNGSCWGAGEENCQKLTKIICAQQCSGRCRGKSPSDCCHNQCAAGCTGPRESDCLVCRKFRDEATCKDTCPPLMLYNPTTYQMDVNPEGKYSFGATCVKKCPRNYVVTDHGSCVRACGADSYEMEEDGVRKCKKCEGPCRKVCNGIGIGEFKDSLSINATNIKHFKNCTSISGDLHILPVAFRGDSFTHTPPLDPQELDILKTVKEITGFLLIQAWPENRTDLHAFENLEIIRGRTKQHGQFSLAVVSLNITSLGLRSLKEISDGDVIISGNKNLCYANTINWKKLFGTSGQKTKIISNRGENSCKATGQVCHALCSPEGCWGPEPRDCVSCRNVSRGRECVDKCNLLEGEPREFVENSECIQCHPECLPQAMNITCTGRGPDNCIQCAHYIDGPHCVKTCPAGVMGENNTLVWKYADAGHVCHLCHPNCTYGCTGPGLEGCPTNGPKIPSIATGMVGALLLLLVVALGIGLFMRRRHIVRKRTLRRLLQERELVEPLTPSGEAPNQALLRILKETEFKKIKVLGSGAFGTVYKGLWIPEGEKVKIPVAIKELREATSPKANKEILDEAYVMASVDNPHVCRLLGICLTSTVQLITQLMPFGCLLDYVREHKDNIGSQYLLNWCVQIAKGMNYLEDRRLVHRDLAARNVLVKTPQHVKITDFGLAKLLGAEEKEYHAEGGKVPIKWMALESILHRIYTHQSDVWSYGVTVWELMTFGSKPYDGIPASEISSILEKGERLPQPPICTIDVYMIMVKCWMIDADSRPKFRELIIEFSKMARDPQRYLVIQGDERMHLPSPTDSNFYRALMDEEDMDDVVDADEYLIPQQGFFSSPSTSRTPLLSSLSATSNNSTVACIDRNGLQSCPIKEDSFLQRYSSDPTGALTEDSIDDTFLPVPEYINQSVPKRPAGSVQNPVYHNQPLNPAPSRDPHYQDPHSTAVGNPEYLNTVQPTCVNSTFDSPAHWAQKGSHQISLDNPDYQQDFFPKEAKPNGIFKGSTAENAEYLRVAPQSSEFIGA
Sequence of Calcium/calmodulin-dependent protein kinase type 1 (Homo sapiens) (Q14012 whole entry, looked up): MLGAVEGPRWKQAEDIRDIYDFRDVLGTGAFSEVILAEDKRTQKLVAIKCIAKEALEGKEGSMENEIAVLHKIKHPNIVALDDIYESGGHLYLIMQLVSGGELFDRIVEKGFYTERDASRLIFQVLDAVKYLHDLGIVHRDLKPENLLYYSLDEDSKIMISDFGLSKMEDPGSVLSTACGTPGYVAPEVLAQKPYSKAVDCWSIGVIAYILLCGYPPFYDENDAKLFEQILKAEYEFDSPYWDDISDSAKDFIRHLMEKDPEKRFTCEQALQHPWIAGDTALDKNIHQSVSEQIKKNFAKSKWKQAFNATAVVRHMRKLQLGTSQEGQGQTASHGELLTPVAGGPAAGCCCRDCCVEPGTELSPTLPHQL
Sequence of Cyclin-dependent kinase 16 (Homo sapiens) (Q00536 whole entry): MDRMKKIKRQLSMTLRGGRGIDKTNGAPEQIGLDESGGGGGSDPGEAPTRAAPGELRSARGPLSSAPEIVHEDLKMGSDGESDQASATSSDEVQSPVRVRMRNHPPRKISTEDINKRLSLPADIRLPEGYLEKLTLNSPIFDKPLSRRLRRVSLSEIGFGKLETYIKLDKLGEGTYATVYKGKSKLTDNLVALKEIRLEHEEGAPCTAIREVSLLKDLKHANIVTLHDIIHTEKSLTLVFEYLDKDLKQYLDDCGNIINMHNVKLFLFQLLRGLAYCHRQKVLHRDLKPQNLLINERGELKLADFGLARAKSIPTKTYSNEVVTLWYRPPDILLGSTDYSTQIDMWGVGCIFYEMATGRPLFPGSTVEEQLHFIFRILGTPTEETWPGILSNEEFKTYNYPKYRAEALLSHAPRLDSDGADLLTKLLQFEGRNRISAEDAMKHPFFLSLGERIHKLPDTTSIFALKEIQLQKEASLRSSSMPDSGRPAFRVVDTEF

COc1ccc2nc3nc(NC(C)c4ccccc4)[nH]c(=O)c3nc2c1 (stereo not given)
IC50 [1]: 5.73 µM | IC50 [2]: > 50 µM | IC50 [3]: 4.83 µM | IC50 [4]: 5.78 µM | IC50 [5]: > 50 µM

CS(=O)(=O)CCNCc1ccc(-c2ccc3ncnc(Nc4ccc(OCc5cccc(F)c5)c(Cl)c4)c3c2)o1 [LAPATINIB]
IC50 [1]: 6.8 µM | IC50 [3]: 10.4 µM | IC50 [4]: 10.1 µM

Cc1ccc2nc3nc(NCc4ccc(CN5CCN(C)CC5)cc4)[nH]c(=O)c3cc2c1
inhibition [6]: 18% | inhibition [7]: 0% | inhibition [8]: 36% | inhibition [9]: 12% | inhibition [10]: 5% | inhibition [11]: 50% | inhibition [12]: 4% | inhibition [13]: -4% | inhibition [14]: 18% | inhibition [15]: -1% | inhibition [16]: 3% | IC50 [1]: 0.53 µM | IC50 [2]: 13.5 µM | IC50 [3]: 0.32 µM | IC50 [4]: 0.82 µM | IC50 [5]: 10.5 µM

Cc1ccc2nc3nc(NCc4ccc(CN5CCCCC5)cc4)[nH]c(=O)c3cc2c1
IC50 [1]: 2.34 µM | IC50 [2]: 15.9 µM | IC50 [3]: 1.52 µM | IC50 [4]: 7.23 µM | IC50 [5]: 11 µM

COc1ccc2nc3nc(NCc4ccc(CN(C)C)cc4)[nH]c(=O)c3nc2c1
IC50 [1]: 0.55 µM | IC50 [2]: > 50 µM | IC50 [3]: 0.7 µM | IC50 [4]: 1.3 µM | IC50 [5]: > 50 µM | viability at 1 µM [17]: 67.3% | Activity [18]: 11.7% | Activity [19]: 4.8% | Activity [20]: 16.2% | viability at 5 µM [21]: 67.4% | Activity [22]: 17% | Activity [23]: 7.9% | Activity [24]: 7.7% | viability at 10 µM [25]: 60% | Activity [26]: 22.1% | Activity [27]: 12% | Activity [28]: 5.9% | Activity [29]: Dose-dependent effect | fold change (FC) [30]: 2

COc1ccc2nc3nc(NCc4ccc(CN5CCOCC5)cc4)[nH]c(=O)c3cc2c1
IC50 [1]: 3.13 µM | IC50 [2]: 23.2 µM | IC50 [3]: 2.89 µM | IC50 [4]: 5.22 µM | IC50 [5]: 49.1 µM

COc1ccc(CCN2CCC(Nc3nc4nc5ccc(OC)cc5nc4c(=O)[nH]3)CC2)cc1
IC50 [1]: 0.8 µM | IC50 [2]: 17.3 µM | IC50 [3]: 0.9 µM | IC50 [4]: 0.93 µM | IC50 [5]: 33.1 µM

O=c1[nH]c(NCc2ccc(CN3CCOCC3)cc2)nc2nc3ccccc3nc12
IC50 [1]: 1.49 µM | IC50 [2]: > 50 µM | IC50 [3]: 2.01 µM | IC50 [4]: 1.53 µM | IC50 [5]: > 50 µM

CN1CCN(Cc2ccc(CNc3nc4nc5ccc(Cl)cc5cc4c(=O)[nH]3)cc2)CC1
inhibition [6]: 14% | inhibition [7]: -6% | inhibition [8]: 60% | inhibition [9]: 16% | inhibition [10]: 6% | inhibition [11]: 37% | inhibition [12]: 8% | inhibition [13]: -5% | inhibition [14]: 9% | inhibition [15]: 11% | inhibition [16]: 5% | IC50 [1]: 0.62 µM | IC50 [2]: 26.8 µM | IC50 [3]: 0.54 µM | IC50 [4]: 0.72 µM | IC50 [5]: > 50 µM

Cc1ccc2nc3nc(NCCO)[nH]c(=O)c3cc2c1
IC50 [1]: 0.17 µM

CSc1nc2nc3ccc(C)cc3cc2c(=O)[nH]1
IC50 [1]: 1.79 µM

Cc1ccc(NC(=O)c2ccc(CN3CCN(C)CC3)cc2)cc1Nc1nccc(-c2cccnc2)n1 [IMATINIB]
inhibition [31]: -2% | inhibition [6]: 10% | inhibition [7]: 1% | inhibition [32]: 11% | inhibition [9]: 9% | inhibition [10]: -2% | inhibition [11]: 1% | inhibition [14]: 10% | inhibition [15]: 10% | inhibition [16]: 10% | IC50 [1]: 7.12 µM | IC50 [2]: 3.43 µM | IC50 [3]: 8.9 µM | IC50 [4]: 19.7 µM

— ChEMBL document CHEMBL4152228, “Structural-based design, synthesis, and antitumor activity of novel alloxazine analogues with potential selective kinase inhibition” (Eur J Med Chem, 2018)
